Reference: ChEMBL document CHEMBL3808283, “Biological Characterization and in Vivo Assessment of the Activity of a New Synthetic Macrocyclic Antifungal Compound” (J Med Chem, 2016)
In brackets after ≈: the same amount, converted by molar mass. Activity calls are given as the source filed them. The calls are words filed in the database; no cut-off is given here.

Legend:
Candida albicans [1] = experiment: Antifungal activity against azole-susceptible Candida albicans isolate DSY294 in immunocompetent Balb/c mouse candidiasis model assessed as reduction in CFU count in kidney at 40 mg/kg/day, ip regime measured on day 7 post infection; format: functional, organism-based
Summary of the method: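 Immunocompetent BALB/c mice, groups of 10, were injected in the lateral tail vein with 7 × 10^4 CFU of C. albicans in 200 µL saline. Drug was given ip daily at 40 mg/kg/day in DMSO/PEG 400 2:1 (0.1 mg/mL, 100 µL). Kidneys were taken on day 7, homogenized and plated on YPD agar for 2 days at 30 °C. Read-out was CFU/g; Wilcoxon rank-sum test, P<0.05.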

Candida albicans [2] = experiment: Antifungal activity against azole-susceptible Candida albicans isolate DSY294 in immunocompetent Balb/c mouse candidiasis model assessed as reduction in CFU count in spleen at 40 mg/kg/day, ip regime measured on day 7 post infection; format: functional, organism-based
Summary of the method: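 Immunocompetent BALB/c mice, 10 per strain group, injected in the lateral tail vein with 7 × 10^4 CFU of C. albicans in 200 µL sterile saline. Compound given ip daily, 100 µL of 0.1 mg/mL in DMSO/PEG 400 2:1; fluconazole control ip at 8 mg/kg/day. On day 7, spleen and kidneys were excised, weighed and homogenized in saline, then plated on YPD agar for 2 days at 30 °C. Read-out CFU/g; Wilcoxon rank-sum test, P<0.05.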

Candida albicans [3] = experiment: Antifungal activity against azole-resistant Candida albicans isolate DSY296 in immunocompetent Balb/c mouse candidiasis model assessed as reduction in CFU count in kidney at 40 mg/kg/day, ip regime measured on day 7 post infection; format: functional, organism-based
Summary of the method: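 Immunocompetent BALB/c mice, 10 per strain group, received 7 × 10^4 CFU of C. albicans in 200 µL saline via the lateral vein. Drug was given i.p. daily at 40 mg/kg/day as a 0.1 mg/mL solution in DMSO/PEG 400 (2:1), 100 µL per dose. On day 7, spleen and kidneys were weighed, homogenized, and plated on YPD agar (2 days, 30 °C) for CFU/g. Analysis used Wilcoxon rank-sum, P<0.05.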

Candida albicans [4] = experiment: Upregulation of CDR2 gene expression in Candida albicans SC5314 at 3 uM after 45 mins by microarray method relative to control; format: functional
Summary of the method: (§1)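 Log-phase C. albicans SC5314 in liquid YEPD exposed to 3 µM final for 15 or 45 min; untreated controls taken at the same time points. Three biological replicates. RNA extracted by glass-bead/phenol-chloroform method and integrity checked. One-color Cy3-labeled cRNA (600 ng) hybridized 17 h at 65 °C to 8 × 15K arrays. Expression expressed as fold change versus control.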

Candida albicans [5] = experiment: Upregulation of orf19.1438 gene expression in Candida albicans SC5314 at 3 uM after 45 mins by microarray method relative to control; format: functional; summary of the method: as §1
Candida albicans [6] = experiment: Upregulation of orf19.7336 gene expression in Candida albicans SC5314 at 3 uM after 45 mins by microarray method relative to control; format: functional
Summary of the method: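 Log-phase cultures in liquid YEPD were exposed to 3 µM compound (final) for 15 or 45 min, with untreated controls sampled at the same times, in three biological replicates. Total RNA was extracted by glass-bead/phenol-chloroform disruption and integrity-checked. One-color Cy3-labelled cRNA (600 ng) was hybridized for 17 h at 65 °C to 8 × 15K arrays, and fold change was taken versus control.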

Candida parapsilosis [7] = experiment: Antifungal activity against Candida parapsilosis ATCC 34136 measured at 72 hrs by broth dilution assay; format: functional; conditions: Lodderomyces parapsilosis, ATCC 34136, 72 h
Summary of the method: (§2)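 EUCAST broth microdilution, including the update for non-fermenting yeasts (Cryptococcus, Geotrichum), on clinical and reference yeast isolates. Incubated at 37 °C and read at 24, 48 and 72 h. MIC taken as the lowest concentration with no visible growth. For Cryptococcus and Geotrichum, MICs were read only once growth was visible in the control row.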

Candida parapsilosis [8] = experiment: Antifungal activity against Candida parapsilosis 64E measured at 48 hrs by broth dilution assay; format: functional; conditions: Lodderomyces parapsilosis; summary of the method: as §2
Nakaseomyces glabratus = experiment: Antifungal activity against Candida glabrata 70 measured at 72 hrs by broth dilution assay; format: functional; conditions: Nakaseomyces glabratus, 70, 72 h; summary of the method: as §2
Candida tropicalis = experiment: Antifungal activity against Candida tropicalis 86E measured at 48 hrs by broth dilution assay; format: functional; summary of the method: as §2
Cryptococcus neoformans = experiment: Antifungal activity against Cryptococcus neoformans measured at 48 hrs by broth dilution assay; format: functional, organism-based; summary of the method: as §2
[9] = Antifungal activity against Geotrichum silvicola measured at 48 hrs by broth dilution assay; format: functional; summary of the method: as §2
Candida parapsilosis [10] = experiment: Fungistatic activity against Candida parapsilosis 81E at 20 uM after 24 to 48 hrs by time kill assay; format: functional, organism-based
Summary of the method: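 EUCAST broth microdilution at 37 °C. From wells at MIC, 2×, 4× and 8× MIC, 10 µL aliquots were taken, serially 10-fold diluted in saline and plated on Sabouraud dextrose agar. Plates were incubated at 37 °C for 24/48 h, and 48 h for Cryptococcus and Geotrichum. Done in duplicate, detection limit 10 CFU/mL. A drop of at least 3 Log10 CFU/mL from the initial inoculum in 24 h counts as fungicidal; a smaller drop counts as fungistatic.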

Question: Which Activity (Candida albicans [1]) does the source give for C/C=C/CNC(=N)NCCCCCCCCN1CCCCCCCCNC(=N)NC1=O here?
Answer: Active

Question: What about the Activity (Candida albicans [2]) of the same compound?
Answer: Active

Question: What about the Activity (Candida albicans [3]) of the same compound?
Answer: Active

Question: What about the “fold change (FC)” value (Candida albicans [4]) of the same compound?
Answer: 134.38

Question: And the “fold change (FC)” value (Candida albicans [5])?
Answer: 17.28

Question: And the “fold change (FC)” value (Candida albicans [6])?
Answer: 3.49

Question: And the MIC (Candida parapsilosis [7])?
Answer: 80 µM (≈ 34.9 µg/mL)

Question: What about the MIC (Candida parapsilosis [8]) of the same compound?
Answer: 40 µM (≈ 17.4 µg/mL)

Question: What about the MIC (Nakaseomyces glabratus) of the same compound?
Answer: > 80 µM

Question: And the MIC (Candida tropicalis)?
Answer: 5 µM (≈ 2.18 µg/mL)

Question: And the Activity (Cryptococcus neoformans)?
Answer: Active

Question: What about the MIC [9] of the same compound?
Answer: 10 µM (≈ 4.36 µg/mL)

Question: What about the Activity (Candida parapsilosis [10]) of the same compound?
Answer: Active
